ChEMBL document CHEMBL2407076, “cis-Restricted 3-aminopyrazole analogues of combretastatins: synthesis from plant polyalkoxybenzenes and biological evaluation in the cytotoxicity and phenotypic sea urchin embryo assays” (2013)
Activity calls are given as the source filed them.

Assays:
Paracentrotus lividus [1] = experiment: Antiproliferative activity against sea urchin embryo assessed as cleavage arrest compound treated at 45 to 55 mins prior to first mitotic cycle completion and measured at 2.5 to 5.5 hrs post fertilization; type: functional
Summary of the method: (§1)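 Fertilized eggs were treated 8−20 min after fertilization. The embryos were held at room temperature in filtered seawater as a monolayer of up to 2000 embryos/mL. Compounds were given as 2-fold decreasing concentrations from a 10 mM DMSO stock diluted 10-fold in 95% EtOH, with DMSO ≤0.05% and EtOH ≤1%. Embryos were scored by light microscopy. The value is the effective threshold concentration, measured in duplicate.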

Paracentrotus lividus [2] = experiment: Antiproliferative activity against sea urchin embryo assessed as cleavage alteration compound treated at 45 to 55 mins prior to first mitotic cycle completion and measured at 2.5 to 5.5 hrs post fertilization; type: functional; summary of the method: as §1
Paracentrotus lividus [3] = experiment: Microtubule destabilizing activity in sea urchin embryo assessed as embryo spinning compound treated just after hatching at 8 to 10 hrs post fertilization and measured after 15 mins to 20 hrs of treatment
[4] = Growth inhibition of human NCI60 cells at 10 uM after 48 hrs by SRB assay; type: functional; conditions: NCI60, 48 h, read-out: GI
Summary of the method: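 Tested in the NCI60 single-dose screen at 10 μM. The value is the mean percent inhibition of cell growth across the panel.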

OVCAR-8 = experiment: Growth inhibition of human OVCAR8 cells after 48 hrs by SRB assay; type: functional, cell-based
Summary of the method: (§2)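 Tested in the NCI60 anticancer drug screen. GI50 is the concentration giving 50% cell growth inhibition. For the panel-wide line, the value is the mean GI50 across the panel.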

NCI/ADR-RES = experiment: Growth inhibition of human NCI/ADR-RES cells after 48 hrs by SRB assay; type: functional, cell-based; summary of the method: as §2
K562 = experiment: Growth inhibition of human K562 cells after 48 hrs by SRB assay; type: functional; conditions: K562, 48 h; summary of the method: as §2
SR = experiment: Growth inhibition of human SR cells after 48 hrs by SRB assay; type: functional; summary of the method: as §2
[5] = Growth inhibition of human NCI60 cells after 48 hrs by SRB assay; type: functional; conditions: NCI60, 48 h; summary of the method: as §2
HL-60(TB) = experiment: Growth inhibition of human HL-60(TB) cells after 48 hrs by SRB assay; type: functional; conditions: HL-60, 48 h
Summary of the method: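 Tested in the NCI60 anticancer drug screen. HL-60(TB) is one of the leukemia lines in the panel. Value reported as GI50, the concentration needed for 50% inhibition of cell growth.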

KM12 = experiment: Growth inhibition of human KM12 cells after 48 hrs by SRB assay; type: functional; conditions: KM12, 48 h; summary of the method: as §2
SW-620 = experiment: Growth inhibition of human SW620 cells after 48 hrs by SRB assay; type: functional; conditions: SW-620, 48 h; summary of the method: as §2
OVCAR-3 = experiment: Growth inhibition of human OVCAR3 cells after 48 hrs by SRB assay; type: functional; conditions: OVCAR-3, 48 h; summary of the method: as §2
NCI-H522 = experiment: Growth inhibition of human NCI-H522 cells after 48 hrs by SRB assay; type: functional; conditions: NCI-H522, 48 h; summary of the method: as §2
MDA-MB-435 = experiment: Growth inhibition of human MDA-MB-435 cells after 48 hrs by SRB assay; type: functional; conditions: MDA-MB-435, 48 h; summary of the method: as §2

For COc1ccc(-c2c(N)n[nH]c2-c2cc(OC)c3c(c2OC)OCO3)cc1, the EC (Paracentrotus lividus [1]) was greater than 4 µM, the EC (Paracentrotus lividus [2]) was 4 µM and the EC (Paracentrotus lividus [3]) was greater than 4 µM.

Molecule COc1ccc(-c2c(N)n[nH]c2-c2cc(OC)c3c(c2)OCO3)cc1 has an EC (Paracentrotus lividus [1]) greater than 4 µM, an EC (Paracentrotus lividus [2]) of 1 µM and an inhibition of growth at 10 µM [4] of 18.1%. It also gave an EC (Paracentrotus lividus [3]) greater than 5 µM.

In the case of COc1ccc(-c2c(N)n[nH]c2-c2cc(OC)c(OC)c(OC)c2)cc1, the EC (Paracentrotus lividus [1]) is reported as 1 µM, the EC (Paracentrotus lividus [2]) is reported as 0.1 µM and the “growth inhibition (GI)” value (OVCAR-8) is reported as “Active”. For the same molecule, the “growth inhibition (GI)” value (NCI/ADR-RES) was “Active”, the GI50 (K562) was less than 100 nM and the GI50 (SR) was less than 100 nM. For the same molecule, the GI50 [5] was 302 nM, the inhibition of growth at 10 µM [4] was 75.8% and the GI50 (HL-60(TB)) was less than 100 nM. It also gave a GI50 (KM12) of less than 100 nM, a GI50 (SW-620) of less than 100 nM and a GI50 (OVCAR-3) of less than 100 nM. It also gave an EC (Paracentrotus lividus [3]) greater than 10 µM.

In the case of COc1ccc(-c2[nH]nc(N)c2-c2cc(OC)c3c(c2)OCO3)cc1, the EC (Paracentrotus lividus [1]) is reported as greater than 4 µM, the EC (Paracentrotus lividus [2]) is reported as 0.2 µM and the “growth inhibition (GI)” value (OVCAR-8) is reported as “Active”. For the same molecule, the “growth inhibition (GI)” value (NCI/ADR-RES) was “Active”, the GI50 [5] was 4370 nM and the inhibition of growth at 10 µM [4] was 46%. For the same molecule, the EC (Paracentrotus lividus [3]) was greater than 10 µM.

With COc1ccc(-c2[nH]nc(N)c2-c2cc(OC)c(OC)c(OC)c2)cc1 the EC (Paracentrotus lividus [1]) was 0.05 µM, the EC (Paracentrotus lividus [2]) was 0.01 µM and the “growth inhibition (GI)” value (OVCAR-8) was “Active”. The “growth inhibition (GI)” value (NCI/ADR-RES) was “Active”, the GI50 (NCI-H522) was less than 10 nM and the GI50 (MDA-MB-435) was less than 10 nM. For the same molecule, the GI50 [5] was 46 nM, the inhibition of growth at 10 µM [4] was 89.2% and the EC (Paracentrotus lividus [3]) was 1 µM.

For COc1ccc(-c2c(N)n[nH]c2-c2cc(OC)c3c(c2)OCCO3)cc1, the EC (Paracentrotus lividus [1]) was greater than 4 µM, the EC (Paracentrotus lividus [2]) was 1 µM and the inhibition of growth at 10 µM [4] was 32%. It also gave an EC (Paracentrotus lividus [3]) greater than 5 µM.

Work on COc1ccc(-c2[nH]nc(N)c2-c2cc3c(c(OC)c2OC)OCO3)cc1 yielded an EC (Paracentrotus lividus [1]) greater than 4 µM, an EC (Paracentrotus lividus [2]) greater than 4 µM and an EC (Paracentrotus lividus [3]) greater than 4 µM.

Molecule COc1ccc(-c2c(N)n[nH]c2-c2cc3c(c(OC)c2OC)OCO3)cc1 has an EC (Paracentrotus lividus [1]) greater than 4 µM, an EC (Paracentrotus lividus [2]) greater than 4 µM and an inhibition of growth at 10 µM [4] of 3.38%. For the same molecule, the EC (Paracentrotus lividus [3]) was greater than 4 µM.

In the case of COc1ccc(-c2[nH]nc(N)c2-c2cc(OC)c3c(c2OC)OCO3)cc1, the EC (Paracentrotus lividus [1]) is reported as greater than 4 µM, the EC (Paracentrotus lividus [2]) is reported as greater than 4 µM and the EC (Paracentrotus lividus [3]) is reported as greater than 4 µM.
